The source made the active and inactive calls. No cut-off for these calls is given here.
How the values were obtained:
Lytechinus pictus [1] = assay: (§1) Antagonistic activity at NAADP receptor in sea urchin egg homogenate assessed as inhibition of NAADP-mediated Ca2+ release using Fluo-3 staining based fluorimetric assay relative to control; type: functional, tissue-based
[2] = Displacement of [32P]NAADP from NAADP receptor in sea urchin egg homogenate preincubated 10 mins before [32P]NAADP addition; type: tissue-based, Lytechinus pictus
Summary of the method: (§2)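 Sea urchin egg homogenate in intracellular-like buffer. Compound in DMSO (final 1% v/v) pre-incubated 10 min at 25°C, then [32P]NAADP added to 0.3 nM. Incubated 30 min, then binding assessed by filtration; concentration range used for displacement curves.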

[3] = as §1; type: functional, tissue-based, Lytechinus pictus
Lytechinus pictus [4] = assay: Noncompetitive inhibition of NAADP receptor in sea urchin egg homogenate assessed as inhibition of NAADP induced Ca2+ release using Fluo-3 staining based fluorimetric assay; type: tissue-based
[5] = Displacement of [32P]NAADP from Egg-binding protein in sea urchin egg homogenate at 6 uM after 10 mins; type: tissue-based, Lytechinus pictus; summary of the method: as §2
Lytechinus pictus [6] = assay: Displacement of [32P]NAADP from NAADP receptor in sea urchin egg homogenate after 5 days; type: tissue-based
Summary of the method: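 Homogenate pre-incubated 10 min with compound (10 μM) or NAADP (10 nM), then [32P]NAADP added. Samples filtered at time points up to 5 days; dissociation read as recovery of [32P]NAADP binding (100% ≈ 1,500 cpm).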

Lytechinus pictus [7] = assay: Antagonistic activity at NAADP receptor in intact sea urchin eggs assessed as Inhibition of NAADP mediated Ca2+ increase at 100 uM using Oregon Green 488-BAPTA Dextran staining based by laser scanning confocal microscopy; type: functional
Summary of the method: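 Intact Lytechinus pictus eggs on polylysine-coated coverslips in artificial seawater containing compound. Eggs microinjected with Oregon Green 488 BAPTA Dextran (10 μM). NAADP (100 μM in pipette) pressure-microinjected to 1% egg volume, delivering ~1 μM. Imaged by laser-scanning confocal microscopy, 488 nm excitation, emission 530±15 nm band-pass or 510 nm long-pass.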

Mus musculus [8] = species: Mus musculus; assay: Antagonistic activity at NAADP receptor in CD1 mouse pancreatic beta cells assessed as inhibition of NAADP-mediated Ca2+ increase at 125 uM by patch clamp method; type: functional
Summary of the method: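 Mouse pancreatic beta cells voltage-clamped with a patch pipette; NAADP delivered through the pipette (50 nM in text, 100 nM in legend). Compound pre-incubated in the bathing solution. Ca2+ increases read as Ca2+-dependent current traces, compared with and without compound in the bath.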

Mus musculus [9] = species: Mus musculus; assay: Binding affinity to NAADP receptor in CD1 mouse pancreatic beta cells assessed as fluorescent labeling of receptor at 60 nM after 30 mins in presence of V-type proton pump inhibitor bafilomycin A1 by confocal microscopy
Summary of the method: (§3)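 Mouse pancreatic beta cells imaged by confocal microscopy, compound excited at 355 nm with emission 415±30 nm. LysoTracker Red (50 nM, 20-40 min; excitation 568 nm, emission >590 nm) used as comparison. Pretreatment with bafilomycin A1 (3 μM, 15 min) or NAADP-acetoxymethyl ester (60 nM, 30 min).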

Mus musculus [10] = species: Mus musculus; assay: Binding affinity to NAADP receptor in CD1 mouse pancreatic beta cells assessed as fluorescent labeling of receptor at 60 nM after 30 mins by confocal microscopy; summary of the method: as §3
[11] = (§4) Inhibition of glucose-induced Ca2+ increase in CD1 mouse pancreatic islets preincubated for 30 mins before glucose challenge; type: functional, cell-based; settings: CD1, Pancreatic islet
Summary of the method: (§5)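 Acutely isolated mouse islets loaded with fura-PE3 AM and held in 3 mM glucose. Compound pre-incubated 30 min, then 15 mM glucose added. First peak, oscillation amplitude and plateau measured; concentration-inhibition curve gives IC50.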

Pancreatic islet [12] = assay: as §4; type: functional, cell-based; summary of the method: as §5
Mus musculus [13] = species: Mus musculus; assay: Inhibition of L-type calcium channel in CD1 mouse pancreatic islets at 100 uM in presence of glucose diazoxide and KCl
Summary of the method: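 Mouse islets in glucose (10 mM) and diazoxide (100 μM), depolarized with KCl (45 mM) with or without compound (100 μM). Ca2+ transient monitored with fura-PE3.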

Pancreatic islet [14] = assay: Inhibition of glucose induced mitochondrial metabolism in CD1 mouse pancreatic islets assessed as NADH and NADPH levels by fluorescence method; type: functional, cell-based
Summary of the method: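 Mouse islets pre-incubated 60 min at 37°C in 3 mM glucose. NAD(P)H fluorescence (360 nm excitation, >470 nm emission) expressed as percent of basal values within the same islet.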

Lytechinus pictus [15] = assay: Inhibition of IP3-induced Ca2+ release in sea urchin Egg homogenate at 100 uM using Fluo-3 staining based fluorimetric assay relative to control; values are per cent of control
Lytechinus pictus [16] = assay: Inhibition of cyclic ADP-ribose-induced Ca2+ release in sea urchin Egg homogenate at 100 uM using Fluo-3 staining based fluorimetric assay relative to control; values are per cent of control
Lytechinus pictus [17] = assay: Antagonistic activity at NAADP receptor in sea urchin egg homogenate assessed as inhibition of NAADP-mediated Ca2+ release at 100 uM using Fluo-3 staining based fluorimetric assay relative to control; values are per cent of control

Row | SMILES | inhibition (Lytechinus pictus [1]) | further results
1 | CS(=O)(=O)N(Cc1ccccc1)c1ccc(C(=O)N/N=C/c2cccc(Oc3ccccc3)c2)cc1 | inactive | –
2 | COc1ccc([C@H]2N[C@H](C(=O)O)Cc3c2[nH]c2ccccc32)cc1CN1CCN(c2ccccc2F)CC1 | – | IC50 [2]: 0.4 nM; IC50 [3]: 6 nM
3 | COc1ccc(C2N[C@H](C(=O)O)Cc3c2[nH]c2ccccc32)cc1CN1CCN(c2ccccc2F)CC1 (some centres not stated) | – | inhibition (Lytechinus pictus [4]): Active; Ki [5]: 6000 nM; inhibition (Lytechinus pictus [6]): Active; inhibition (Lytechinus pictus [7]): Active; inhibition (Mus musculus [8]): Active; Activity (Mus musculus [9]): Active; Activity (Mus musculus [10]): Active; IC50 [11]: 3000 nM; inhibition (Pancreatic islet [12]): Dose-dependent effect; inhibition (Mus musculus [13]): inactive; inhibition (Pancreatic islet [14]): inactive; IC50 [3]: 2000 nM; level, % of control (Lytechinus pictus [15]): 87%; level, % of control (Lytechinus pictus [16]): 101%; residual activity (Lytechinus pictus [17]): 5.4%
4 | Cc1ccc(-c2cc(C(=O)NCC(C)(C)CNC(=O)c3cc(-c4ccc(C)o4)nc4ccccc34)c3ccccc3n2)o1 | inactive | –
5 | CN1C(=O)/C(=C/c2ccccc2Cl)Sc2ccc(C(=O)N3CCN(Cc4ccc5c(c4)OCO5)CC3)cc21 | inactive | –
6 | CC(C)(c1ccccc1)c1ccc(OC[C@@H](O)CN[C@H](Cc2ccccc2)c2nc(-c3ccccc3)no2)cc1 | inactive | –
7 | NC(=O)c1c(NC(=O)CN2CCN(S(=O)(=O)c3ccc4c(c3)OCCO4)CC2)sc2c1CCCC2 | inactive | –
8 | O=C(COc1ccccc1-c1ccccc1)N1CCN(S(=O)(=O)c2ccc3c(c2)OCCO3)CC1 | inactive | –
9 | Cc1ccc(-n2c(SCC(=O)N/N=C\c3cccc(Oc4ccccc4)c3)nnc2-c2ccc(Cl)cc2)cc1 | inactive | –
10 | CC(C)N(CCCNC(=O)c1ccc2c(c1)N(Cc1c(F)cccc1Cl)C(=O)CS2)Cc1ccccc1 | Active | –
11 | C=C1NN(c2nc(-c3cccc([N+](=O)[O-])c3)cs2)C(=O)/C1=N/Nc1ccc(Cl)cc1C(=O)c1ccccc1 | Insoluble | –
12 | COc1ccc([C@@H]2N[C@H](C(=O)O)Cc3c2[nH]c2ccccc32)cc1CN1CCN(c2ccccc2F)CC1 | – | IC50 [2]: 15000 nM; IC50 [3]: 800 nM
13 | COc1ccc2[nH]c(C(=O)O)c(CCNC(=O)CO/N=C3/C=C[C@@]4(C)C(=C3)CC[C@@H]3[C@H]4CC[C@]4(C)[C@H]3CC[C@]4(C)O)c2c1 | Toxic | –
14 | COc1ccc(C(=O)OCC(=O)c2ccc3c(c2)-c2ccccc2C3)cc1S(=O)(=O)N1CCCc2ccccc21 | Active | –
15 | COc1ccc(S(=O)(=O)N2CCN([C@H](C)C(=O)Nc3ccccc3-c3ccccc3)CC2)cc1 | inactive | –
16 | FC(F)(F)c1cccc(N2CCN(Cn3nc(COc4ccccc4)n(-c4ccccc4)c3=S)CC2)c1 | Toxic | –
17 | CCN(CC)CCOC(=O)c1ccc(NC(=O)c2cc(-c3cccc4ccccc34)nc3ccccc23)cc1 | inactive | –
18 | COc1cc2c(cc1OC)-c1cc(NCCN3CCN(C(=O)c4ccc(F)cc4)CC3)nc(=O)n1CC2 | inactive | –
19 | CCn1c2ccccc2c2cc(NC(=O)CN3CCN(S(=O)(=O)c4ccc(OC)cc4)CC3)ccc21 | inactive | –
20 | CCC(=O)N1N=C(c2ccc(C3=NN(C(=O)CC)[C@H](c4cccc(OC)c4OC)C3)cc2)C[C@H]1c1cccc(OC)c1OC | Insoluble | –
21 | CN1C(=O)/C(=C/c2ccccc2F)Sc2ccc(C(=O)N3CCN(Cc4ccc5c(c4)OCO5)CC3)cc21 | inactive | –
22 | CCn1c2ccccc2c2cc(NC(=O)CN3CCN(S(=O)(=O)c4cc(Cl)ccc4Cl)CC3)ccc21 | inactive | –
23 | COc1ccccc1N(C)S(=O)(=O)c1ccc(C(=O)Nc2ccc(N(c3ccccc3)C(C)C)cc2)cc1 | Active | –
24 | C[C@@H]1CCc2c(sc(NC(=O)CN3CCN(S(=O)(=O)c4ccc5c(c4)OCCO5)CC3)c2C#N)C1 | inactive | –
25 | O=C(COC(=O)c1cccc(Oc2ccccc2)c1)COC(=O)c1cccc(Oc2ccccc2)c1 | inactive | –
26 | CCN1C(=O)c2ccccc2[C@H]1Nc1ccc(C(=O)N2CCN(C/C=C/c3ccccc3)CC2)cc1 | inactive | –
